SMILES strings stand for the structures. Bounds are passed on as bounds.

In one data set the target is HDAC3 (Homo sapiens, UniProt O15379). The data set can be described thus: Western blot analysis of HDAC3 degradation in breast cancer cells. The data set is classed as cell-based. The method, boiled down:
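MDA-MB-468 cells were treated with test compound for 14 h, and HDAC3 was assessed by western blot with band intensity normalized to α-tubulin. For the mechanism arm, cells were pretreated for 1 h with 1 μM MG132 or 10 μM VHL032 before 125 nM compound. A time course used 125 nM. For washout, cells got 125 nM for 14 h, then drug-free medium for additional time.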
Background: In western blotting, separated proteins are transferred to a membrane and probed.

Another data set concerns the target HDAC1 (Homo sapiens, UniProt Q13547). The experiment in a line: Western blot analysis of HDAC1 protein level in breast cancer cells. The format is cell-based. Conditions: MDA-MB-468 cells, 14 h treatment. In short, it runs like this: (§1)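 MDA-MB-468 cells were treated with test compound for 14 h, then the HDAC isoform protein level was assessed by western blot.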

Data set [1] concerns histone acetylation at H3K27 and H4K5. The experiment in a line: Western blot analysis of histone acetylation. The data set is classed as cell-based.
The test system of a further data set is MDA-MB-468 cells. The data set can be described thus: Colony formation assay. As to conditions: difference was moderate. The data set is classed as cell-based. The method, boiled down: (§2)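 Cells were grown with test compound, and the medium with freshly added compound was replaced every five days until colonies reached suitable size. Colonies were then stained. Four biological replicates.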

For a further data set, the system named is HDACs. The experiment in a line: HDAC-Glo I/II Assays. The data set is classed as biochemical. Conditions: Table S1.
The target in another data set is T1, HDAC6 (Homo sapiens, UniProt Q9UBN7).
T1 sequence (Q9UBN7 1-1215): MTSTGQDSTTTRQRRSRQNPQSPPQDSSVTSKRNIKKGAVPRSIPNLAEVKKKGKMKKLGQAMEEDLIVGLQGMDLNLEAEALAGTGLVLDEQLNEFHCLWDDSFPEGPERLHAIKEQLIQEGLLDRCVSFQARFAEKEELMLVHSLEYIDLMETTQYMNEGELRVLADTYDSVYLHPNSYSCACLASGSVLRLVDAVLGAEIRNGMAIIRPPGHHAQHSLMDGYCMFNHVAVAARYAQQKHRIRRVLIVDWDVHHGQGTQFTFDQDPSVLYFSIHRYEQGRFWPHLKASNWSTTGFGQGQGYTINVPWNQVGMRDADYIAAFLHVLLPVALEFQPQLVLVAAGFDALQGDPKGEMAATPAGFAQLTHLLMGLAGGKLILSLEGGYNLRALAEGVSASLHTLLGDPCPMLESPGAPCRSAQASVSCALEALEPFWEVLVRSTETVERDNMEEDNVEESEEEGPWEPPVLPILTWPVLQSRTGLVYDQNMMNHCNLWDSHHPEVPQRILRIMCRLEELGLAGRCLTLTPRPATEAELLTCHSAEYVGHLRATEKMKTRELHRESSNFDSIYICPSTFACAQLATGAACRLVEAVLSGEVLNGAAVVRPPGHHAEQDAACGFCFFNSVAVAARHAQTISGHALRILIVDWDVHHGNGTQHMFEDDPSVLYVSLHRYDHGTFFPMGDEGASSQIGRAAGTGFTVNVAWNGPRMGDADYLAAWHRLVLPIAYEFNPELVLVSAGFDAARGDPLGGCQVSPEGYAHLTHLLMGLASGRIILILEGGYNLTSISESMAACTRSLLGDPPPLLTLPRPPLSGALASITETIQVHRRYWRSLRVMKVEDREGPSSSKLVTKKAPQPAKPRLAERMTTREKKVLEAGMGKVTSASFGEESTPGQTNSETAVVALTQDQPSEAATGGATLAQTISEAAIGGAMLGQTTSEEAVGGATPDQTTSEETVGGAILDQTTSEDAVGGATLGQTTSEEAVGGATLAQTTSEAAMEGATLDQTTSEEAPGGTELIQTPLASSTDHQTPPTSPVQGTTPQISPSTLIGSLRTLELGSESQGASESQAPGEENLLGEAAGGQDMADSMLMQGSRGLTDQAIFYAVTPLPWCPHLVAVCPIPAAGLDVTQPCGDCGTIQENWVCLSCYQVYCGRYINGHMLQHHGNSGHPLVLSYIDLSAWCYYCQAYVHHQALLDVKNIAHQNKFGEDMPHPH
The experiment in a line: Western blot analysis of HDAC6 protein level in MDA-MB-468 cells. Conditions: 14 h treatment. The data set is classed as cell-based. The method, boiled down: as §1

The next data set can be described thus: Cytotoxicity. The format is cell-based. As to conditions: Fig. S3.
The next data set concerns the target HDAC2 (Homo sapiens, UniProt Q92769). The data set can be described thus: Western blot analysis of HDAC2 protein level in breast cancer cells. The data set is classed as cell-based. Conditions: MDA-MB-468 cells, 14 h treatment. The method, boiled down: as §1
The subject of the next data set is T47D. The data set can be described thus: Colony formation assay. The format is cell-based. Conditions: T47D breast cancer cells. In short, it runs like this:
as §2

In a further data set the test system is BT549. The experiment in a line: Colony formation assay. The data set is classed as cell-based. Conditions: BT549 breast cancer cells. The method, boiled down: as §2
Another data set concerns HCC1143. The experiment in a line: Colony formation assay. The data set is classed as cell-based. As to conditions: HCC1143 breast cancer cells. The method, boiled down:
as §2

A further data set deals with class I HDACs. Conditions: cited from earlier work.

HDAC3, sequence (O15379 whole entry): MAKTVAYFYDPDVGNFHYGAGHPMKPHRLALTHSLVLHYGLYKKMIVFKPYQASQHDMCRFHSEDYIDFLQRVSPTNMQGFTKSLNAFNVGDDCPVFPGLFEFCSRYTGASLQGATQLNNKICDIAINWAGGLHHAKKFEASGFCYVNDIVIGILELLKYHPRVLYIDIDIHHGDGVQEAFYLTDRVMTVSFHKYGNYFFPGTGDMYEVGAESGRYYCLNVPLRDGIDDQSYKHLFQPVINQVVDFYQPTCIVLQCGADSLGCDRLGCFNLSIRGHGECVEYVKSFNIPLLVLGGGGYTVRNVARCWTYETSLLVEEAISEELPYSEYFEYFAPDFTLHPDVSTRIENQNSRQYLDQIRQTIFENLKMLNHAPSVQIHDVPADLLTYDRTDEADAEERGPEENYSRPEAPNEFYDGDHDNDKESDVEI
HDAC3, sequence (Q9Y618 whole entry partner): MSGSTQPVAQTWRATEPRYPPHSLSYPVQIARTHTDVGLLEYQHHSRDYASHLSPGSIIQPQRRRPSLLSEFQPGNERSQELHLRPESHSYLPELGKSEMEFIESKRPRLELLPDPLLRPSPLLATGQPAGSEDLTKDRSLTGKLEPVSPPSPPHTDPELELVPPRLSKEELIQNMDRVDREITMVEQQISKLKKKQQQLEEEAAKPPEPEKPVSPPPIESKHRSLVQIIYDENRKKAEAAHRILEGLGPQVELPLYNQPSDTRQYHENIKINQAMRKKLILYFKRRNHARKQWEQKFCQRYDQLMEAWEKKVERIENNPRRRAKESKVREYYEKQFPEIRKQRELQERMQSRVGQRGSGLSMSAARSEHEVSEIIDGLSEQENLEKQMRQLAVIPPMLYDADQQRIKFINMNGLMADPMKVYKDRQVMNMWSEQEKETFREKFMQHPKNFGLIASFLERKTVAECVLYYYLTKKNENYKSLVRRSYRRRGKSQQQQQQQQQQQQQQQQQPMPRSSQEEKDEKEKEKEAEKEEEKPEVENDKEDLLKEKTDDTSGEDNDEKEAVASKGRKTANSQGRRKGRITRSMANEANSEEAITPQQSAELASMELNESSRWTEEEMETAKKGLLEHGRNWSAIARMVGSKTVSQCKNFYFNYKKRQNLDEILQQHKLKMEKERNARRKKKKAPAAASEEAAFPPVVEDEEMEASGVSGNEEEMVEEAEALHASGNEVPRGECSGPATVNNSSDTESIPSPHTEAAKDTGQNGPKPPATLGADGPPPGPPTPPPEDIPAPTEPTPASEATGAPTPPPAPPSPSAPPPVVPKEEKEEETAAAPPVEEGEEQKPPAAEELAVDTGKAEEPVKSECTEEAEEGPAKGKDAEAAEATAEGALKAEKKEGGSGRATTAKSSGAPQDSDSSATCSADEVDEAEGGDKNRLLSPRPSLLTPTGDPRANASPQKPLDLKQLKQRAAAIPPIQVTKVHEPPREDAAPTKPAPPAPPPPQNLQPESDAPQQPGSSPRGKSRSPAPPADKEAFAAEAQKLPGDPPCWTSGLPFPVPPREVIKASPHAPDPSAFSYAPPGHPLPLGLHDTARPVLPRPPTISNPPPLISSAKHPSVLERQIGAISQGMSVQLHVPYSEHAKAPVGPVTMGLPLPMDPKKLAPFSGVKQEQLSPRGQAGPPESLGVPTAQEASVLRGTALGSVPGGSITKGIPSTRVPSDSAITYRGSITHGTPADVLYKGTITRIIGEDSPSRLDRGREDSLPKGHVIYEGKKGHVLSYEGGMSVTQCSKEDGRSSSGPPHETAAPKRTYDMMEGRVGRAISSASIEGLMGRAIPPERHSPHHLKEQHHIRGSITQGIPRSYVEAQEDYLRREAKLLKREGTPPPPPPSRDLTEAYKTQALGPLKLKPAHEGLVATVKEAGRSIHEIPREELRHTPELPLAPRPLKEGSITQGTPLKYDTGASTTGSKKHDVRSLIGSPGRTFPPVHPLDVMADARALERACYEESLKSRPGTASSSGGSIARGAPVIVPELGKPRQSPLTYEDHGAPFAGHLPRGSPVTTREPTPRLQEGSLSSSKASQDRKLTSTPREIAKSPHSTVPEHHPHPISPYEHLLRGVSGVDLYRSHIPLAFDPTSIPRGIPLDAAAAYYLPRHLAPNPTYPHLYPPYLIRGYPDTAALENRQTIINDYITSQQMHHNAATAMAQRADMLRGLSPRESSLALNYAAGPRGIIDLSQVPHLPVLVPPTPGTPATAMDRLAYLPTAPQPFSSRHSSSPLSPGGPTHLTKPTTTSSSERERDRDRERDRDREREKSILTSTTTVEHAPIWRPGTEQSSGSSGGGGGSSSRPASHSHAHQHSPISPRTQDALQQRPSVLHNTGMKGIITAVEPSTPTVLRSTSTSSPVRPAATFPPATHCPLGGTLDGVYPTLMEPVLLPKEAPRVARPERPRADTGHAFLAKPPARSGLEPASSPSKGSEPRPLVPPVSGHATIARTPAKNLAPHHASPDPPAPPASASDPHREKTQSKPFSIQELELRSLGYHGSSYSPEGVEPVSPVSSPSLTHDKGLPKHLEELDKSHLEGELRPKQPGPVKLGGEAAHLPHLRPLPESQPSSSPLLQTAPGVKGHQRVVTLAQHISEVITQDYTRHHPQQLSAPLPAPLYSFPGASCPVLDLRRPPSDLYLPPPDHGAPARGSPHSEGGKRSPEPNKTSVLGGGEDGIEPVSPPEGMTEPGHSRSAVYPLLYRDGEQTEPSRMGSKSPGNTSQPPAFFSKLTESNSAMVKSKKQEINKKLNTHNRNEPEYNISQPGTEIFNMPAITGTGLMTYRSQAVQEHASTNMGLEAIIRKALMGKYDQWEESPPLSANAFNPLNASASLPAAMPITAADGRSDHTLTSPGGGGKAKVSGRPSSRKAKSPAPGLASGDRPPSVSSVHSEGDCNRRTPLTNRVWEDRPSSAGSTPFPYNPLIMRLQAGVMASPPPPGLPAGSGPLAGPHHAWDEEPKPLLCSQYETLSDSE
HDAC2, sequence (Q92769 whole entry): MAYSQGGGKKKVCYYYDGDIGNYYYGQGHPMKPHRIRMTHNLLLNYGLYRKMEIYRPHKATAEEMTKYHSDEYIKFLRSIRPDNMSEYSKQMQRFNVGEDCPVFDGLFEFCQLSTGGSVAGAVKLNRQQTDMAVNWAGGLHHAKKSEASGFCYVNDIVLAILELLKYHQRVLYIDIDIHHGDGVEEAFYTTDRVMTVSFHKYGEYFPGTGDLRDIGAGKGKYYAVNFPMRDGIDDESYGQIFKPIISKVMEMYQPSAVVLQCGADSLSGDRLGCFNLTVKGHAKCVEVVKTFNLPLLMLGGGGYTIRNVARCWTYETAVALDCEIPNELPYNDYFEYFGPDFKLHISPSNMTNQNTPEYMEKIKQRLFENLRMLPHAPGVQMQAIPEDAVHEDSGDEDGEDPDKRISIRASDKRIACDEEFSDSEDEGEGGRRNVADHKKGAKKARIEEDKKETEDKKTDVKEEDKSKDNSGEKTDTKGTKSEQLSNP
HDAC1, sequence (Q13547 whole entry, canonical isoform): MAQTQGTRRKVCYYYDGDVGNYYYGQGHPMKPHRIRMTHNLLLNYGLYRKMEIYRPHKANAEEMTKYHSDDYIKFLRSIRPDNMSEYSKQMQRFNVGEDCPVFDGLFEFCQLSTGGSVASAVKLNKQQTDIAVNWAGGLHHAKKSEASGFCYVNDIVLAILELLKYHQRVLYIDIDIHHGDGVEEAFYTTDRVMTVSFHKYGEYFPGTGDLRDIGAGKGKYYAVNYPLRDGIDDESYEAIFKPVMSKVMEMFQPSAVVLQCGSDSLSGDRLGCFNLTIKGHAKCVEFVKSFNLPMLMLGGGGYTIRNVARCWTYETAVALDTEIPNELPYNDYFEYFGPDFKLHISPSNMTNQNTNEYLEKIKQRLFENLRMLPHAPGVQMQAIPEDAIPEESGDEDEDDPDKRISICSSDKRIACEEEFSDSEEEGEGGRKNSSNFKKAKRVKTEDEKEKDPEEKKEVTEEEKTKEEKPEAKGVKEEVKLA

Consider `CCCNNC(=O)c1ccc(-c2ccc(NC(=O)CCCCCCC(=O)N[C@H](C(=O)N3C[C@@H](O)C[C@@H]3C(=O)N[C@@H](C)c3ccc(-c4scnc4C)cc3)C(C)(C)C)cc2)cc1` [XZ9002-NC], for which the HDAC3 degradation result on HDAC3 (MDA-MB-468 cells, Fig. 2B) is given as “did not induce HDAC3 degradation”.
For `CCCNNC(=O)c1ccc(-c2ccc(NC(=O)CCCCCCC(=O)N[C@H](C(=O)N3C[C@H](O)C[C@H]3C(=O)N[C@@H](C)c3ccc(-c4scnc4C)cc3)C(C)(C)C)cc2)cc1` [XZ9002], at HDAC1, the “change in protein level of HDAC1” value is listed as “no significant changes”. Besides, the histone acetylation entry in data set [1] (Fig. 2A and Fig. S2, moderate effects compared to 15 and CRBN-based PROTACs) was “dose-dependently increased”. In [1] (Fig. S2), the “potency to induce histone hyperacetylation compared to 15” value was “less potent”. Further, the “inhibition of clonogenic growth compared to XZ9002-NC” value with MDA-MB-468 cells is on record as “more effective”. Besides, in the data set on HDACs, the “binding of HDAC3 compared with other HDACs” value is reported as “more strongly”. In addition, on HDAC6, the “change in protein level of HDAC6” value is “no significant changes”. Also, in the data set “Cytotoxicity”, the “potency to induce cytotoxicity compared to 15” value is reported as “less potent”. The “change in protein level of HDAC2” value on HDAC2 is on record as “no significant changes”. Further, the “suppression of clonogenic growth compared to XZ9002-NC” value in the data set with T47D, in the data set with BT549 and in the data set with HCC1143 was “markedly more potent” each time. In addition, the “time for HDAC3 to rebound to the steady level after washout” value on HDAC3 (MDA-MB-468, 125 nM for 14 h then drug-free medium) was “more than 12 h”. The compound also came in with an HDAC3 degraded on HDAC3 (MDA-MB-468, 125 nM, 8 h treatment) of 70%. Further, the “start of HDAC3 degradation” value on HDAC3 (MDA-MB-468, 125 nM, time course) is recorded as no more than 2 h. In addition, the “HDAC3 degradation after pre-incubation with proteasome inhibitor MG132” value on HDAC3 (MDA-MB-468, XZ9002 125 nM, MG132 1 μM for 1 h) is “blocked”. For the same compound, the “HDAC3 degradation after pre-incubation with VHL ligand VH032” value on HDAC3 (MDA-MB-468, XZ9002 125 nM, VH032 10 μM for 1 h) is reported as “blocked”.
For the compound `CCCCNNC(=O)c1ccc(-c2ccccc2)cc1` [SR-3558], the “HDAC isozyme binding preference” value with class I HDACs (benzoylhydrazide ZBG) was “preferentially binds to HDAC3”. The “inhibition of class I HDACs” value with class I HDACs was “potent and selective inhibitor”.
